Source: ChEMBL document CHEMBL1121372, “Synthesis and antihypertensive activity of 5-amino-2-pyridinecarboxylic acid derivatives” (1980)
Active and inactive are the calls of the source. The calls are words filed in the database; no cut-off is given here.

What was measured:
Rattus norvegicus [1] = assay: Antihypertensive effect in spontaneously hypertensive rat (SHR), expressed as fall in blood pressure (BP) at 50 mg/kg dose given orally; assay type: functional; settings: route oral
Method in brief: (§1)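 Male SHR, about 16 weeks old, with systolic pressure above 150 mmHg, held in restraint cages. Tail-cuff occlusion was raised to 250 mmHg and then lowered, after 1 h acclimation and at least 3 baseline readings. Dosing was by daily gavage in 3% cornstarch/5% PEG-400/Tween 80 for 2 or 4 days, with 4–6 rats per drug. Readings at 1, 2, 3 and 24 h; peak fall reported.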

Rattus norvegicus [2] = assay: The compound was tested for antihypertensive effect in spontaneously hypertensive rat (SHR), expressed as fall in blood pressure (BP) at 50 mg/kg dose given per orally; assay type: functional; settings: route oral; method in brief: as §1
Rattus norvegicus [3] = assay: The compound was tested for antihypertensive effect in spontaneously hypertensive rat (SHR), expressed as fall in blood pressure (BP) at 100 mg/kg dose given orally; Inactive; assay type: functional, organism-based; design: dose 100 mg/kg; method in brief: as §1
Rattus norvegicus [4] = assay: The compound was tested for antihypertensive effect in spontaneously hypertensive rat (SHR), expressed as fall in blood pressure (BP) at 100 mg/kg dose given orally; assay type: functional; settings: route oral; method in brief: as §1
Rattus norvegicus [5] = assay: The compound was tested for antihypertensive effect in spontaneously hypertensive rat (SHR), expressed as fall in blood pressure (BP) at 50 mg/kg dose given orally; assay type: functional; settings: route oral; method in brief: as §1
Canis familiaris [6] = assay: Antihypertensive activity in unanesthetized renal hypertensive dogs measured as Heart Rate (HR) (beats/min) at 60 mg per kg dose after peroral administration on day 2; assay type: functional, Canis lupus familiaris; settings: route oral
Method in brief: (§2)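 Renal hypertensive dogs, unanesthetized. Drug given orally once daily as solid in gelatin capsule. Blood pressure and heart rate read at 1.5, 3, 6 and 24 h after each dose. Value is the maximum change over the daily monitored session, mean ± SE. MBP in mm Hg, HR in beats/min, p < 0.05 flagged.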

Canis familiaris [7] = assay: Antihypertensive activity in unanesthetized renal hypertensive dogs measured as Heart Rate (HR) (beats/min) at 60 mg per kg dose after peroral administration on day 3; assay type: functional, Canis lupus familiaris; settings: route oral; method in brief: as §2
Canis familiaris [8] = assay: Antihypertensive activity in unanesthetized renal hypertensive dogs measured as Heart Rate (HR) (beats/min) at 60 mg per kg dose after peroral administration on day1; assay type: functional, Canis lupus familiaris; settings: route oral; method in brief: as §2
Canis familiaris [9] = assay: Antihypertensive activity in unanesthetized renal hypertensive dogs measured as mean Blood Pressure at 60 mg per kg dose after peroral administration on day 2; assay type: functional, Canis lupus familiaris; settings: route oral; method in brief: as §2
Canis familiaris [10] = assay: Antihypertensive activity in unanesthetized renal hypertensive dogs measured as mean Blood Pressure at 60 mg per kg dose after peroral administration on day 3; assay type: functional, Canis lupus familiaris; settings: route oral; method in brief: as §2
Canis familiaris [11] = assay: Antihypertensive activity in unanesthetized renal hypertensive dogs measured as mean Blood Pressure at 60 mg per kg dose after peroral administration on day1; assay type: functional, Canis lupus familiaris; settings: route oral; method in brief: as §2
Rattus norvegicus [12] = assay: The compound was tested for antihypertensive effect in spontaneously hypertensive rat (SHR), expressed as fall in blood pressure (BP) at 50 mg/kg dose given orally; Inactive; assay type: functional, organism-based; design: dose 50 mg/kg; method in brief: as §1
Canis familiaris [13] = assay: Antihypertensive activity in unanesthetized renal hypertensive dogs measured as mean Blood Pressure at 100 mg per kg dose after peroral administration on day1; assay type: functional, Canis lupus familiaris; design: unit not given beside the values; settings: route oral
Method in brief: (§3)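 Renal hypertensive dogs, unanesthetized. Test compound given orally once daily as a solid in a gelatin capsule. Blood pressure was taken at 1.5, 3, 6 and 24 h after each daily dose. Activity is the maximum change in mean blood pressure or heart rate over each daily session. Values are mean ± SE, with significance marked at p < 0.05.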

Canis familiaris [14] = assay: Antihypertensive activity in unanesthetized renal hypertensive dogs measured as mean Blood Pressure at 100 mg per kg dose after peroral administration on day 2; assay type: functional, Canis lupus familiaris; settings: route oral; method in brief: as §3
Rattus norvegicus [15] = assay: The compound was tested for antihypertensive effect in spontaneously hypertensive rat (SHR), expressed as fall in blood pressure (BP) at 25 mg/kg dose given orally; assay type: functional; settings: route oral; method in brief: as §1
Canis familiaris [16] = assay: Antihypertensive activity in unanesthetized renal hypertensive dogs measured as Heart Rate (HR) (beats/min) at 100 mg per kg dose after peroral administration on day1; assay type: functional, Canis lupus familiaris; settings: route oral; method in brief: as §3
Canis familiaris [17] = assay: Antihypertensive activity in unanesthetized renal hypertensive dogs measured as Heart Rate (HR) (beats/min) at 100 mg per kg dose after peroral administration on day 2 (p<0.05); assay type: functional, Canis lupus familiaris; settings: route oral; method in brief: as §3
Canis familiaris [18] = assay: Antihypertensive activity in unanesthetized renal hypertensive dogs measured as mean Blood Pressure at 100 mg per kg dose after peroral administration on day 2 (p<0.05); assay type: functional, Canis lupus familiaris; settings: route oral; method in brief: as §3

CC(Nc1ccc(C(=O)O)nc1)c1ccccc1 (stereo not given) was tested, and the BP (Rattus norvegicus [1]) was >80 mmHg.

With OCc1ccc(NCc2cccc(Cl)c2)cn1 the BP (Rattus norvegicus [1]) was > 40 mmHg.

In the case of NNC(=O)c1ccc(NCc2ccc(F)cc2)cn1, the BP (Rattus norvegicus [1]) is reported as >40 mmHg.

For O/N=C/c1ccc(NCc2ccc(F)cc2)cn1, the BP (Rattus norvegicus [1]) was <20 mmHg.

For CN(Cc1cccc(Oc2ccccc2)c1)c1ccc(C(=O)O)nc1, the BP (Rattus norvegicus [1]) was >20 mmHg.

With CCCCNc1ccc(C(=O)OC)nc1 the BP (Rattus norvegicus [2]) was <20 mmHg.

In the case of Cc1cccc(CNc2ccc(C(=O)O)nc2)c1, the BP (Rattus norvegicus [1]) is reported as >20 mmHg.

For CCC(=O)Nc1ccc(C(=O)O)nc1, the BP (Rattus norvegicus [3]) was “inactive”.

For O=C(O)c1ccc(NCc2cccc(Br)c2)cn1, the BP (Rattus norvegicus [1]) was >20 mmHg.

In the case of O=C(O)c1ccc(NCc2cccc(C(F)(F)F)c2)cn1, the BP (Rattus norvegicus [4]) is reported as >60 mmHg.

Cc1nc(C(=O)O)ccc1N(C)Cc1cccc(Cl)c1 was tested, and the BP (Rattus norvegicus [4]) was >20 mmHg.

With CC(Nc1ccc(C(=O)O)nc1)c1ccc(F)cc1 (stereo not given) the BP (Rattus norvegicus [5]) was >40 mmHg.

For O=C(O)c1ccc(N(Cc2cccc(Cl)c2)Cc2cccc(Cl)c2)cn1, the BP (Rattus norvegicus [4]) was >20 mmHg.

CCCCc1ccc(C(=O)O)nc1 [FUSARIC ACID] gave an HR (Canis familiaris [6]) of 35, an HR (Canis familiaris [7]) of 33 and an HR (Canis familiaris [8]) of 32. For the same molecule, the MBP (Canis familiaris [9]) was -45, the MBP (Canis familiaris [10]) was -30 and the MBP (Canis familiaris [11]) was -50. For the same molecule, the BP (Rattus norvegicus [4]) was >60 mmHg.

With N#Cc1ccc(NCc2ccc(F)cc2)cn1 the BP (Rattus norvegicus [12]) was “inactive”.

In the case of COc1cc(CNc2ccc(C(=O)O)nc2)cc(OC)c1OC, the BP (Rattus norvegicus [1]) is reported as <20 mmHg.

With O=C(O)c1ccc(NCc2ccc(Cl)cc2)cn1 the BP (Rattus norvegicus [4]) was >40 mmHg.

In the case of O=C(O)c1ccc(NCCCc2ccccc2)cn1, the BP (Rattus norvegicus [4]) is reported as >40 mmHg.

For Cc1nc(C(=O)O)ccc1NCc1cccc(Cl)c1, the BP (Rattus norvegicus [1]) was >20 mmHg.

For CC(C)(C)c1ccc(CNc2ccc(C(=O)O)nc2)cc1, the BP (Rattus norvegicus [1]) was <20 mmHg.

With NC(=O)c1ccc(CNc2ccc(C(=O)O)nc2)cc1 the BP (Rattus norvegicus [1]) was <20 mmHg.

In the case of O=C(O)c1ccc(NCCc2ccccc2)cn1, the BP (Rattus norvegicus [1]) is reported as >20 mmHg.

O=C(O)c1ccc(NCc2ccc(F)cc2)c[n+]1[O-] was tested, and the BP (Rattus norvegicus [1]) was >20 mmHg.

In the case of O=C(O)c1ccc(NCc2ccncc2)cn1, the BP (Rattus norvegicus [1]) is reported as >20 mmHg.

In the case of O=C(O)c1ccc(NCc2ccccc2F)cn1, the BP (Rattus norvegicus [1]) is reported as >40 mmHg.

O=Cc1ccc(NCc2ccc(F)cc2)cn1 was tested, and the BP (Rattus norvegicus [1]) was >80 mmHg.

In the case of COc1cccc(CNc2ccc(C(=O)O)nc2)c1, the BP (Rattus norvegicus [1]) is reported as >20 mmHg.

With COC(=O)c1ccc(NCc2ccc(Cl)cc2)cn1 the BP (Rattus norvegicus [4]) was >60 mmHg.

CN(Cc1cccc(Cl)c1)c1ccc(C(=O)O)nc1 was tested, and the MBP (Canis familiaris [13]) was -21, the MBP (Canis familiaris [14]) was -25 and the BP (Rattus norvegicus [4]) was >80 mmHg. The BP (Rattus norvegicus [1]) was >80 mmHg and the BP (Rattus norvegicus [15]) was >40 mmHg.

With CN(C)C(=O)c1ccc(NCc2ccc(F)cc2)cn1 the “Maximum change in heart rate” value (Canis familiaris [16]) was 20, the HR (Canis familiaris [17]) was 112 and the MBP (Canis familiaris [18]) was -67. For the same molecule, the BP (Rattus norvegicus [1]) was >60 mmHg.

For COc1cccc(CN(C)c2ccc(C(=O)O)nc2)c1, the BP (Rattus norvegicus [1]) was >20 mmHg.

With COC(=O)c1ccc(N(C)Cc2cccc(Cl)c2)cn1 the BP (Rattus norvegicus [1]) was >20 mmHg.
